Test [1] concerns KB. The test can be described thus: Cytotoxicity against human KB cells at 10^-6 M after 72 hrs by MTS assay. Type of test: functional. Put shortly:
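KB cells in D-MEM with 10% FCS were seeded at 600 cells/well and dosed 24 h later with flavone at 10^-6 M in DMSO. Controls received DMSO at 1% final. After 72 h, MTS was added for 3 h at 37 °C and A490 read in triplicate. Growth inhibition (%) = (1 − OD treated/OD control)×100.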
(Formazan colour is commonly taken as a measure of viable cells.)

The subject of a further test is HL-60. The test can be described thus: Induction of apoptosis in human HL60 cells assessed as induction of caspase 3/7 activation at 100 uM relative to control. Type of test: functional. Put shortly: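 HL60 cells (20,000/well) were treated 24 and 48 h with compounds in DMSO. Vehicle and doxorubicine served as controls. Fluorescence (ex 360/em 465 nm) was followed over 3 h.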

Test [2] relates to KB. The experiment in a line: Cytotoxicity against human KB cells after 72 hrs by MTS assay. Type of test: functional, cell-based.
For another test, the species on record is Ovis aries. The test can be described thus: Inhibition of sheep brain tubulin polymerization after 5 mins. Summed up: (§1)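 Sheep brain microtubule proteins were purified by two assembly/disassembly cycles (37 °C/0 °C) in 100 mM MES pH 6.6, 1 mM EGTA, 0.5 mM MgCl2. Polymerization rate was followed by turbidity at 350 nm, with deoxypodophyllotoxin as reference. Compounds were tested at ~2×10^-5 M for % inhibition, with IC50 determined for selected compounds.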

A short description of test [3]: Inhibition of sheep brain tubulin polymerization at 2x10'-5 M after 5 mins. Also noted: species or system Ovis aries. Summed up: as §1

The structures appear in SMILES notation.

For orientation: IC50 means the point on the concentration scale where inhibition reaches its midpoint. A high value points to a need for much substance. By inhibition is commonly meant the drop in the measured response relative to a control, in per cent. A high value points to a strong effect.

Regarding `COc1ccc(-c2oc3c(OC)c(OC)c(OC)c(O)c3c(=O)c2OC)cc1N(C)C`, the Activity with KB [1] was determined as 13%.
Regarding `COc1c(I)cc(-c2oc3c(OC)c(OC)c(OC)c(O)c3c(=O)c2OC)cc1I`, the Activity result in the test on KB [1] is “<=13%”.
For `COc1ccc(-c2oc3c(OC)c(OC)c(OC)c(O)c3c(=O)c2OC)cc1C=O`, in the test on KB [1], the Activity entry is recorded as “<=13%”.
For the molecule `COc1ccc(-c2oc3c(OC)c(OC)c(OC)c(O)c3c(=O)c2OC)cc1CO`, the Activity entry in the test with KB [1] is on record as “<=13%”.
With `COc1ccc(-c2oc3c(OC)c(OC)c(OC)c(O)c3c(=O)c2OC)cc1` [5-HYDROXYAURANETIN], in the test on HL-60, the “fold change (FC)” value stood at 4.5. In the test with KB [2], this molecule returned an IC50 of 0.72 µM. This molecule came in with an Activity in the test on KB [1] of 73%. Besides, in the test filed under Ovis aries, the inhibition worked out at 2%.
In the case of `COc1ccc(-c2oc3c(O)c(OC)c(OC)c(O)c3c(=O)c2OC)cc1N`, the IC50 in the test on KB [2] is over 10 µM. The Activity in the test with KB [1] worked out at 34%.
In turn, `COc1ccc(-c2oc3c(OC)c(OC)c(OC)c(O)c3c(=O)c2OC)cc1[N+](=O)[O-]` came in with an Activity in the test with KB [1] of 13%.
As for `COc1ccc(-c2oc3c(OC)c(OC)c(OC)c(O)c3c(=O)c2OC)cc1CN(C)C`, the Activity result in the test with KB [1] is “<=13%”.
On the same count and under the same terms, to `COc1ccc(-c2oc3c(OC)c(OC)c(OC)c(O)c3c(=O)c2OC)cc1C#N` belongs “<=13%”.
With `COc1ccc(-c2oc3c(OC)c(OC)c(O)c(O)c3c(=O)c2OC)cc1N`, the IC50 in the test on KB [2] amounted to 10 µM. Besides, the Activity with KB [1] stood at 38%.
Take `COc1c(OC)c(O)c2c(=O)c(OC)c(-c3ccc(O)cc3)oc2c1OC` [CALYCOPTERIN]: the Activity with KB [1] came to 0%.
On to `COc1ccc(-c2oc3c(OC)c(OC)c(OC)c(O)c3c(=O)c2OC)cc1-c1cc(-c2oc3c(OC)c(OC)c(OC)c(O)c3c(=O)c2OC)ccc1OC`, for which the Activity entry with KB [1] is “<=13%”.
The same measure, in the same setting: to `COc1ccc(-c2oc3c(OC)c(OC)c(OC)c(O)c3c(=O)c2OC)cc1CN` belongs “<=13%”.
`COc1ccc(-c2oc3c(OC)c(OC)c(OC)c(N)c3c(=O)c2OC)cc1N`: in the test with HL-60, the “fold change (FC)” value was 3.6. Moreover, the IC50 in the test on KB [2] turned out to be 0.128 µM; in test [3], 24 µM. The molecule also returned an Activity in the test with KB [1] of 78%.
On to `COc1ccc(-c2oc3c(OC)c(OC)c(OC)cc3c(=O)c2OC)cc1N`, for which, in the test with HL-60, the “fold change (FC)” value stood at 3.1. Further, the 50% inhibitory concentration (IC50) is 0.078 µM in the test on KB [2] and 12 µM in test [3]. In the test with KB [1], this molecule yielded an Activity of 84%.
For the molecule `COc1c(OC)c(O)c2c(=O)c(OC)c(-c3ccc(O)c(C=O)c3)oc2c1OC`, in the test with KB [1], the Activity result is on record as “<=13%”.
Consider `COc1ccc(-c2oc3c(OC)c(O)c(OC)c(O)c3c(=O)c2OC)cc1N`, for which the IC50 in the test with KB [2] came out at 6.2 µM; in test [3], 85 µM.
On to `COc1ccc(-c2oc3c(OC)c(OC)c(OC)c(O)c3c(=O)c2OC)cc1I`, for which the Activity result with KB [1] is listed as “<=13%”.
